# Only some compounds are listed: those with a hit (about 2.3% of all), similar ones and a draw of the others.
# STEP inh = blocks human striatal-enriched tyrosine phosphatase; P54829; recombinant STEP, OMFP fluorogenic substrate, fluorescence; inhibition, % at 20 µM; actives 0.25% (n = 360,000); AID 588621;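 active = inhibition at 20 µM, scaled per plate between control wells, above about 37%, limit read from the data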;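 note: 0% = DMSO with enzyme and substrate and 100% = substrate only without enzyme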
#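 System: STEP phosphatase, cell-free reaction; Buffer or medium: Bis-Tris pH 6.0 buffer with DTT, detergent; Incubation: 20 min at room temperature, dark; Measured by: fluorescence, 480/540 nm.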
# Rpn11 inh = Rpn11 (human) deubiquitinase inhibition. O00487. human 26S proteasome, Ub4-pepOG fluorescence polarization; 20S core pre-blocked with epoxomicin. inhibition, % at 20 µM. actives 0.59% (n = 360,000). AID 588493;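 active = inhibition at 20 µM, scaled to each plate's controls, above about 33%, limit read from the data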
# SUMO1 PPI mod = modulators of human SUMO1-mediated protein-protein interactions; SUMO1 binding to a labelled peptide, TR-FRET, 1 h; P63165; AID 602429; inhibition, % at 20 µM; actives 0.33% (n = 360,000); in the data active = inhibition above about 37%
# Target sequence (P63165 whole entry, looked up): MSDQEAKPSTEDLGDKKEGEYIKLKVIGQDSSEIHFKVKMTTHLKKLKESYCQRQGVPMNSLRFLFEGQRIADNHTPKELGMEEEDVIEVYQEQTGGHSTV
# DNMT1 block = DNMT1 (human) enzyme inhibition; actives 0.83% (n = 360,000); P26358; DNMT1 molecular beacon, Hinp1I cleavage, fluorescence; inhibition (reported as % activation of signal), % at 10 µM; AID 588458; in the data active = inhibition above about 50%
# Scp1 inh = inhibitors of human Scp-1 phosphatase; Recombinant Scp1, phosphopeptide, malachite green phosphate absorbance; AID 493091; inhibition, % at 20 µM; actives 0.88% (n = 340,000); Q9GZU7;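 active = inhibition above about 50% at 20 µM, limit read from the data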;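 note: plate controls were DMSO wells with enzyme for no effect and wells lacking enzyme for full effect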
# Target sequence (Q9GZU7 76-261 limits assumed): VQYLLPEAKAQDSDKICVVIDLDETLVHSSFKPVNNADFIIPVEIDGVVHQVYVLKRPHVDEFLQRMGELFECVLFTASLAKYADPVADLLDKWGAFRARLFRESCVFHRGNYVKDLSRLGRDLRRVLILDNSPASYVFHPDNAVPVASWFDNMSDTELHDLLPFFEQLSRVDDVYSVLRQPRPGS
#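 Test system – truncated SCP-1 phosphatase (76-261aa) · Reagent – Phosphorylated 17-residue peptide substrate · Incubation – 45 min room-temperature reaction, 5 min colour, 30 min stabiliser · Detection – colorimetric phosphate reagent with accelerator and stabiliser, absorbance at 630 nm · Measure – % inhibition at 20 µM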
# LMPTP block = LMPTP (human) inhibition; P24666; recombinant LMPTP-A, OMFP fluorogenic substrate, fluorescence intensity; inhibition, % at 20 µM; actives 0.22% (n = 360,000); AID 651560;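 active = compounds that cut the enzyme signal by at least half of the control window in the single-dose screen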;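 note: plate controls were DMSO wells with enzyme plus substrate for no effect and substrate without enzyme for full effect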
# Target sequence (P24666 whole entry, looked up): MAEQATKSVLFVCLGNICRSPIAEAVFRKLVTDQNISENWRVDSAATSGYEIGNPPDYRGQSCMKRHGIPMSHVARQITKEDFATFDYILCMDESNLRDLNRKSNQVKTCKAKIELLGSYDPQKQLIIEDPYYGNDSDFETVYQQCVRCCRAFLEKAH
#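 Test system: LMPTP-A phosphatase enzyme. Amount: LMPTP-A at 0.625 nM final in the reaction. Reagent: OMFP substrate, 400 µM final. Times: 50 min at room temperature. Signal: endpoint fluorescence intensity from OMFP dephosphorylation. Read-out basis: % inhibition. Benchmarks: no-enzyme and uninhibited controls.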
# Rpn11 confirm = Rpn11 inhibition confirmation, single concentration; actives 29% (n = 1,900); purified human 26S proteasome, Ub4-pepOG fluorescence polarization; proteasome pretreated with epoxomicin; shares compounds with Rpn11 inh; inhibition, % at 20 µM
# MMP-2 counter = counter-screen for RPN11 inhibitors: inhibition of human MMP-2; actives 4% (n = 1,900); inhibition, % at 20 µM; recombinant MMP-2, FRET peptide cleavage fluorescence; shares compounds with Rpn11 inh; AID 602330;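 note: human MMP-2 activated beforehand with APMA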
# Thrombin FP = thrombin (bovine) inhibition counter-screen | bovine thrombin cleavage of Ub4-pepOG, fluorescence polarization | shares compounds with Rpn11 inh | inhibition, % at 20 µM | actives 13% (n = 1,900) | AID 602333;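 active = mean inhibition at least 40% at 20 µM, or signal 3 deviations below plate average, so some actives read negative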;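 note: plate controls were thrombin with DMSO for no effect and buffer wells lacking thrombin for full effect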
# Numbers without * were called inactive; . = no result shown. Cut-off read from the data, not from the text of the source, unless noted: active = inhibition above about 40%; inactive = the rest.
SMILES,STEP inh,Rpn11 inh,SUMO1 PPI mod,DNMT1 block,Scp1 inh,LMPTP block,Rpn11 confirm,MMP-2 counter,Thrombin FP
Cn1c(=O)oc2cc(S(=O)(=O)N3CCN(c4ccc(F)cc4)CC3)ccc21,0,44*,-1,0,1,2,14,6,-5
Cc1cc(NC(=O)CCC(=O)N(c2ccccc2)C(C(=O)NCC2CCCO2)c2cccnc2)no1 (stereo unspecified),-1,54*,2,3,-4,0,-8,-40,26
CC1(C#CC[N+]2(C)CCCCC2)CCC2C(O1)c1ccccc1OC2(C)C (stereo unspecified),-1,4,0,5,27,-1,.,.,.
NC1=NC[C@@H](CC2CCCCC2)N1CCc1cc(C(F)(F)F)cc(C(F)(F)F)c1,4,72*,-84,62*,16,-1,9,-6,-22
COc1ccc(CCN2C(=NC(=O)C(C)C)SC3CS(=O)(=O)CC32)cc1OC (stereo unspecified),-2,3,0,2,-7,-2,.,.,.
Cc1ccc(C)c(S(=O)(=O)N2CCN(C(=O)c3cccnc3)CC2)c1,-2,2,-1,-10,-5,0,.,.,.
Cc1cc(NS(=O)(=O)c2ccc(NC(=O)C(C)Oc3cc(C)c(Cl)c(C)c3)cc2)no1 (stereo unspecified),-3,-6,16,2,-10,1,.,.,.
CCOc1ccc(NS(=O)(=O)c2ccc(NS(=O)(=O)c3ccccc3)cc2)cc1,-2,9,2,3,-6,2,.,.,.
O=C(NC(=S)Nc1ccccc1O)c1cncc(Br)c1,1,48*,2,-5,-1,-1,39,-25,9
CN(C(=O)COC(=O)c1ccc(=O)n(Cc2ccccc2)n1)C1CCCCC1,0,-4,-19,6,-6,-1,.,.,.
COc1cccc(C(=O)Nn2cnnc2)c1OC,-2,-2,0,-2,-8,-2,.,.,.
CCN(CC)C(=O)CSc1nnc(-c2ccccn2)n1Cc1ccccc1,1,-5,0,0,-2,-1,.,.,.
COc1ccc(-c2nnc(SCC(=O)NCc3cccs3)n2C(C)C)cc1,5,39*,1,-8,5,-1,10,-10,-1
O=C1N/C(=C/c2ccc(N3CCCC3)cc2)C(=O)N1c1ccccc1,0,41*,-11,12,-3,1,3,-20,-7
Cc1ccc2c(CC(=O)Nc3cccc(S(=O)(=O)N4CCOCC4)c3)coc2c1,3,0,4,-3,-5,1,.,.,.
Cc1ccc(N(CC(=O)NCCc2ccccc2)C(=O)CCC(=O)Nc2cc(C)ccn2)cc1,0,4,4,-3,-5,0,.,.,.
O=C(NC1CCCCC1)NC1CC2CCCC(C1)N2C1CCCC1 (stereo unspecified),0,73*,2,1,2,1,-3,-27,-8
O=C(CCCSc1nc(-c2ccco2)cc(C(F)(F)F)n1)NCc1cccs1,4,33*,-5,-4,-13,5,11,-6,6
COc1cc(NC(=O)c2c(Cl)cnn2C)c(OC)cc1Cl,-2,-2,6,-6,-5,0,.,.,.
COc1cccc(CNC(=O)CCCn2c(=S)[nH]c3cc4c(cc3c2=O)OCO4)c1,-1,2,-68,0,-11,0,.,.,.

# Bioassay records from PubChem.
